{"data": "Measurements gathered from unrelated publications", "read-out": "cell growth or viability", "note": "Compare with care: the assays were run in different laboratories."}
{"Compound": "COc1cc(C(=O)c2nc(-c3cccc4cc[nH]c34)c[nH]2)cc(OC)c1OC", "cell line": "A-375", "assay": "MTS", "setting": "72 h", "quantity": "IC50", "value": "0.0205 µM"}
{"Compound": "NCCCCC(=O)Nc1ccccc1/N=c1\\cc(-c2ccc3c(c2)OCO3)oc2ccccc12", "cell line": "MDA-MB-231", "assay": "CCK-8", "setting": "1 µM", "quantity": "inhibition", "value": "-5.88%"}
{"Compound": "Cn1nnc2c(C(N)=O)ncn2c1=O", "cell line": "human Astrocyte", "assay": "MTT", "quantity": "IC50", "value": "2080 µM"}
{"Compound": "O=C(Nc1ccccc1)Nc1ccc(Oc2nc3ccccc3n3cnnc23)cc1", "cell line": "MDA-MB-231", "assay": "MTT", "setting": "100 µM, 24 h", "quantity": "viability", "value": "41.6%"}
{"Compound": "CN(C)c1ccc(Nc2nc(-c3ccncc3)nc3c2CC(N)CC3)cc1 (stereo not drawn)", "cell line": "A-375", "assay": "MTT", "quantity": "IC50", "value": "12.6 µM"}
{"Compound": "O=C(Nc1ccccc1/N=c1\\cc(-c2ccc3c(c2)OCO3)oc2ccccc12)N1CCOCC1", "cell line": "MDA-MB-231", "assay": "CCK-8", "setting": "1 µM", "quantity": "inhibition", "value": "-4.28%"}
{"Compound": "O=C(Nc1ccc(Cl)cc1)Nc1ccc(Oc2nc3ccccc3n3cnnc23)cc1", "cell line": "MDA-MB-231", "assay": "MTT", "setting": "25 µM, 24 h", "quantity": "viability", "value": "77.3%"}
{"Compound": "O=C(NN=Cc1ccc([N+](=O)[O-])s1)C1CC(=O)N(c2ccc(F)cc2F)C1 (stereo not drawn)", "cell line": "A-375", "assay": "MTT", "setting": "100 µM, 72 h", "quantity": "viability", "value": "4.41%"}
{"Compound": "COc1cc(C(=O)c2nc(-c3ccncc3)c[nH]2)cc(OC)c1OC", "cell line": "A-375", "assay": "MTS", "setting": "72 h", "quantity": "IC50", "value": "> 1 µM"}
{"Compound": "O=C(Nc1ccc(Oc2nc3ccccc3n3cnnc23)cc1)Nc1cccc(Cl)c1", "cell line": "MDA-MB-231", "assay": "MTT", "setting": "100 µM, 24 h", "quantity": "viability", "value": "29.3%"}
{"Compound": "Cc1nc(Nc2ncc(C(=O)Nc3c(C)cccc3Cl)s2)cc(N2CC[C@H](O)C2)n1", "cell line": "L-82", "assay": "ATP luminescence", "setting": "72 h", "quantity": "IC50", "value": "> 10 µM"}
{"Compound": "Nc1ccccc1/N=c1\\cc(-c2ccc3c(c2)OCO3)oc2ccccc12", "cell line": "MDA-MB-231", "assay": "CCK-8", "setting": "1 µM", "quantity": "inhibition", "value": "2.58%"}
{"Compound": "CNC(=O)c1cc(Oc2ccc(NC(=O)Nc3ccc(Cl)c(C(F)(F)F)c3)cc2)ccn1", "cell line": "MDA-MB-231", "assay": "MTT", "setting": "3.125 µM, 24 h", "quantity": "viability", "value": "70.2%"}
{"Compound": "O=C(Nc1ccccc1/N=c1\\cc(-c2ccc3c(c2)OCO3)oc2ccccc12)N1CCNCC1", "cell line": "MDA-MB-231", "assay": "CCK-8", "setting": "1 µM", "quantity": "inhibition", "value": "2.22%"}
{"Compound": "COc1cc(C(=O)c2nc(-c3ccnc4[nH]ccc34)c[nH]2)cc(OC)c1OC", "cell line": "A-375", "assay": "MTS", "setting": "72 h", "quantity": "IC50", "value": "0.0285 µM"}
{"Compound": "COc1cccc2c1C(=O)c1c(O)c3c(c(O)c1C2=O)C[C@@](O)(C(=O)CO)C[C@@H]3O[C@H]1C[C@H](N)[C@H](O)[C@H](C)O1", "cell line": "MRC5", "assay": "MTT", "setting": "75 h", "quantity": "IC50", "value": "2.7 µM"}
{"Compound": "NCCC(=O)Nc1ccccc1/N=c1\\cc(-c2ccc3nc(N)oc3c2)oc2cc(O)ccc12", "cell line": "MDA-MB-231", "assay": "CCK-8", "setting": "1 µM", "quantity": "inhibition", "value": "22%"}
{"Compound": "O=c1[nH]cc(F)c(=O)[nH]1", "cell line": "C32", "assay": "SRB", "setting": "72 h", "quantity": "IC50", "value": "0.59 µg/mL"}
{"Compound": "O=C(Nc1ccccc1/N=c1\\cc(-c2ccc3c(c2)OCCO3)oc2cc(F)ccc12)N1CCOCC1", "cell line": "MDA-MB-231", "assay": "CCK-8", "setting": "1 µM", "quantity": "inhibition", "value": "8.63%"}
{"Compound": "COc1cc(C(=O)c2nc(-c3cccc4[nH]ccc34)cs2)cc(OC)c1OC", "cell line": "A-375", "assay": "MTS", "setting": "72 h", "quantity": "IC50", "value": "0.0056 µM"}
{"Compound": "Oc1cccc(-c2nc(N3CCOCC3)c3oc4ncccc4c3n2)c1", "cell line": "MDA-MB-231", "assay": "CCK-8", "setting": "1 µM", "quantity": "inhibition", "value": "18.8%"}
{"Compound": "COc1cc(C(=O)c2nc(-c3cccc4c3CC(=O)N4)c[nH]2)cc(OC)c1OC", "cell line": "A-375", "assay": "MTS", "setting": "72 h", "quantity": "IC50", "value": "0.0275 µM"}
{"Compound": "C[C@H](N)C(=O)Nc1ccccc1/N=c1\\cc(-c2ccc3c(c2)OCO3)oc2ccccc12", "cell line": "MDA-MB-231", "assay": "CCK-8", "setting": "1 µM", "quantity": "inhibition", "value": "7.31%"}
{"Compound": "COc1cccc(NC(=O)Nc2ccc(Oc3nc4ccccc4n4cnnc34)cc2)c1", "cell line": "MDA-MB-231", "assay": "MTT", "setting": "50 µM, 24 h", "quantity": "viability", "value": "32.4%"}
